Each block holds one compound with its values, some of them ahead of it.
How the values were obtained:
[1] = molecular target: T1, Angiotensin-converting enzyme (Mus musculus, UniProt P09470); assay: Inhibitory potency against angiotensin converting enzyme by displacement of [3H]trandolaprilate binding in mouse lung
T1 sequence (P09470 whole entry): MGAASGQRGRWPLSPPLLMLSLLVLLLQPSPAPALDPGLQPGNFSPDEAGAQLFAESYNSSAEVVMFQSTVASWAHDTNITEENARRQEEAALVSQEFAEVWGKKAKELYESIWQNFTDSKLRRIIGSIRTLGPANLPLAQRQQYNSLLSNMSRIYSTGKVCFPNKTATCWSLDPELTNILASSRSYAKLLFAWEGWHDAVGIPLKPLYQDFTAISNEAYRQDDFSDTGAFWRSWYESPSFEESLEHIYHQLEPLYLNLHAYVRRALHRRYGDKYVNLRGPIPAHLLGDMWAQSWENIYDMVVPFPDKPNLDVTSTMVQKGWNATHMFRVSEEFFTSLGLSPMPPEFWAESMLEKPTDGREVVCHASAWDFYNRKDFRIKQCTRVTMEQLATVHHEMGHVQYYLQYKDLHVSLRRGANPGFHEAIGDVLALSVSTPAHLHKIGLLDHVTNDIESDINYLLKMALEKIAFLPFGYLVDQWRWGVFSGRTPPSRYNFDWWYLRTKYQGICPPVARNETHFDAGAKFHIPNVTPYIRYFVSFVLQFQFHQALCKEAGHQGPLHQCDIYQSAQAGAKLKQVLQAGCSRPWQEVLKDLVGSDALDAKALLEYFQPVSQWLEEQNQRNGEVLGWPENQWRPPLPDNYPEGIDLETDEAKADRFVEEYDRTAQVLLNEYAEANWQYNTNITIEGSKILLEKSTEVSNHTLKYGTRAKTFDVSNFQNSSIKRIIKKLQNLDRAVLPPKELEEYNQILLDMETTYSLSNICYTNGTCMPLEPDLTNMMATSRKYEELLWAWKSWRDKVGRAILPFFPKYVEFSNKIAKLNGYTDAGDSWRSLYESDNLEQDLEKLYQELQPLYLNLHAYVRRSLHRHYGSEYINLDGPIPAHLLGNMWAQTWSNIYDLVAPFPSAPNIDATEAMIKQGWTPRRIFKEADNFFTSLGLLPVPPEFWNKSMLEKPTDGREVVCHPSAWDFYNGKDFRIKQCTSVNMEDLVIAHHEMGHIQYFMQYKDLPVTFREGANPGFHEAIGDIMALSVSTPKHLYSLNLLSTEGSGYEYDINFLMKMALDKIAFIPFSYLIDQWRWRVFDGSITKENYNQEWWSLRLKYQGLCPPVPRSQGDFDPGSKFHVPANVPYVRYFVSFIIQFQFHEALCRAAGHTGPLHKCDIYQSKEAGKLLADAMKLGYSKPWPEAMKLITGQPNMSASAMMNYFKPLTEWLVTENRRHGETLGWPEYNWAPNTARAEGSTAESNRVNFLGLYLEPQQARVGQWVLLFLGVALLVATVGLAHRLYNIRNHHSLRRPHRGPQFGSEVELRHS

[2] = molecular target: T2, Angiotensin-converting enzyme (Mus musculus) (UniProt P09470); assay: Inhibition of lung Angiotensin Converting Enzyme (ACE) in mouse at a dose of 2.6*10e-5 mol/kg after 20 min oral administration
T2 sequence (whole entry): T1 sequence (P09470 whole entry)
Summary of the method: (§1)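 Prescreen in mice: single oral dose of 2.6 X 10-5 mol/kg of prodrug (thioacetyl and benzyl ester protected, tested as stereoisomer mixtures). Inhibition of binding of a tritiated ACE probe to lung measured 20 and 60 min after dosing. Mean ± SEM of three experiments, three mice each.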

[3] = molecular target: T2, Angiotensin-converting enzyme (Mus musculus); assay: In vivo inhibition of lung Angiotensin Converting Enzyme (ACE) in mouse at a dose of 2.6*10e-5 mol/kg after 60 min oral administration; type: functional, organism-based; summary of the method: as §1
[4] = molecular target: T2, Angiotensin-converting enzyme (Mus musculus); assay: In vivo inhibition of lung ACE was observed at 120 min after oral administration of the compound; type: functional, organism-based; design: concentration or dose not given beside the values
[5] = molecular target: T2, Angiotensin-converting enzyme (Mus musculus); assay: In vivo inhibition of lung ACE was observed at 30 min after oral administration of the compound; type: organism-based; design: concentration or dose not given beside the values
[6] = system: Mus musculus; assay: In vivo inhibition of lung ACE was observed at 60 min after oral administration; type: functional; design: concentration or dose not given beside the values
[7] = molecular target: T2, Angiotensin-converting enzyme (Mus musculus); assay: In vivo inhibition of lung ACE was observed at 240 min after oral administration of the compound; type: functional, organism-based; design: concentration or dose not given beside the values
[8] = molecular target: T3, Neprilysin (Mus musculus) (UniProt Q61391); assay: Inhibition of Neutral Endopeptidase activity was measured by using the displacement of [3H]HACBOGly from mouse kidney after 2 hr oral administration; design: scale not given: the % may be the effect or the level left
T3 sequence (whole entry): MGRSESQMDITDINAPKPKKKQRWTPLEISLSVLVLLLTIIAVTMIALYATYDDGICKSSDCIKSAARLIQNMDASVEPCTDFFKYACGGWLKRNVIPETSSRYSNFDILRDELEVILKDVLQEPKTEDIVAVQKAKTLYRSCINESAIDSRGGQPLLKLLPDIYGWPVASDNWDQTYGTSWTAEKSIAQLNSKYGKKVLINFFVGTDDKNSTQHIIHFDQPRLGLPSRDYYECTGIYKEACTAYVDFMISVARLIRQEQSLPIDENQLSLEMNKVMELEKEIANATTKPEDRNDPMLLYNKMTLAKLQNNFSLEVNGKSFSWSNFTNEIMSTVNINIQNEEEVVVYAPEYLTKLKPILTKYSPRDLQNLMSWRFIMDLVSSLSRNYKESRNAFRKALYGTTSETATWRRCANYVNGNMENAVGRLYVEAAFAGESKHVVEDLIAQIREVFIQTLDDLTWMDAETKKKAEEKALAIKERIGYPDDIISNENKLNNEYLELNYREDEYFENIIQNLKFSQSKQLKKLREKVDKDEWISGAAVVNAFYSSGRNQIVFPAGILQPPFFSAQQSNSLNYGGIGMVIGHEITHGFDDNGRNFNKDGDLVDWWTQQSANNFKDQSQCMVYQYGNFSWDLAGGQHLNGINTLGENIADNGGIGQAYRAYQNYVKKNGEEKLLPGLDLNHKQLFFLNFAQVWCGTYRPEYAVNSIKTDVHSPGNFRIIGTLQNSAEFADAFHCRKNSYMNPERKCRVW
Summary of the method: (§2)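 Mice dosed orally at 2.6 X 10-6 mol/kg in 10% ethanol/10% cremophor/80% water. [3H]HACBOGly (1 uCi) injected iv at intervals after dosing. Kidneys taken 15 min later, homogenized in 50 mM Tris-HCl pH 7.4 at 4 °C and filtered, radioactivity counted. Inhibition expressed as percent displacement versus control. Nonspecific binding defined with coinjected retrothiorphan (10.000 eq).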

[9] = molecular target: T3, Neprilysin (Mus musculus); assay: Inhibition of Neutral Endopeptidase activity was measured by using the displacement of [3H]-HACBOGly from mouse kidney after 1 hr oral administration; design: scale not given: the % may be the effect or the level left; summary of the method: as §2
[10] = molecular target: T3, Neprilysin (Mus musculus); assay: Inhibition of Neutral Endopeptidase activity was measured by using the displacement of [3H]HACBOGly from mouse kidney after 8 hr oral administration; design: scale not given: the % may be the effect or the level left; summary of the method: as §2
[11] = molecular target: T3, Neprilysin (Mus musculus); assay: Inhibition of Neutral Endopeptidase activity was measured by using the displacement of [3H]HACBOGly from mouse kidney after 4 hr oral administration; design: scale not given: the % may be the effect or the level left; summary of the method: as §2
[12] = molecular target: T3, Neprilysin (Mus musculus); assay: Inhibition of Neutral Endopeptidase activity was measured by using the displacement of [3H]HACBOGly from mouse kidney after 16h oral administration; design: scale not given: the % may be the effect or the level left; summary of the method: as §2

SMILES: COc1ccc(C(C)C(CS)C(=O)NC(Cc2ccc(O)cc2)C(=O)O)cc1 (centres undefined)
- IC50 [1]: 0.0036 µM

SMILES: C[C@H](NC(=O)[C@H](CS)[C@@H](C)c1ccccc1)C(=O)O (stereo in doubt; 44c)
- Ki [1]: 0.0045 µM

SMILES: CC(c1ccc(N)cc1)C(CS)C(=O)NC(Cc1ccc(O)cc1)C(=O)O (centres undefined)
- IC50 [1]: 0.012 µM

SMILES: CC(=O)SCC(C(=O)N[C@@H](C)C(=O)O)C(C)c1ccccc1 (some centres undefined)
- Control [4]: 18%
- Control [5]: 31%
- Control [6]: 29%
- Control [7]: 16%

SMILES: CC(C)C(NC(=O)C(CS)C(C)c1ccccc1)C(=O)O (centres undefined)
- IC50 [1]: 0.1 µM

SMILES: CC(NC(=O)C(CS)C(C)c1ccc2c(c1)OCO2)C(=O)O (centres undefined)
- IC50 [1]: 0.0095 µM

SMILES: COc1ccc(C(C)C(CSC(C)=O)C(=O)N[C@@H](Cc2ccc(OC(C)=O)cc2)C(=O)OCc2ccccc2)cc1 (some centres undefined)
- inhibition [2]: 14%
- inhibition [3]: 33%

SMILES: C[C@H](c1ccccc1)[C@@H](CS)C(=O)N[C@@H](Cc1ccccc1)C(=O)O
- Ki [1]: 0.01 µM

SMILES: CC(c1ccccc1)C(CSC(=O)c1ccccc1)C(=O)N[C@@H](C)C(=O)O (some centres undefined)
- Control [8]: 100%
- Control [4]: 44%
- Control [9]: 100%
- Control [5]: 75%
- Control [10]: 93%
- Control [11]: 100%
- Control [6]: 66%
- Control [7]: 32%
- Control [12]: 12%

SMILES: CC(c1ccccc1)C(CSC(=O)C12CC3CC(CC(C3)C1)C2)C(=O)N[C@@H](C)C(=O)O (some centres undefined)
- Control [4]: 36%
- Control [5]: 40%
- Control [6]: 39%
- Control [7]: 35%

SMILES: CCC(c1ccccc1)C(CS)C(=O)NC(Cc1ccc(O)cc1)C(=O)O (centres undefined)
- IC50 [1]: 0.11 µM

SMILES: CC(c1ccc(O)cc1)C(CS)C(=O)NC(Cc1ccc(O)cc1)C(=O)O (centres undefined)
- IC50 [1]: 0.0079 µM

SMILES: CCCC[C@H](NC(=O)C(CSC(C)=O)C(C)c1ccccc1)C(=O)OCc1ccccc1 (some centres undefined)
- inhibition [2]: 34%
- inhibition [3]: 41%

SMILES: C[C@H](NC(=O)[C@H](CS)[C@@H](C)c1ccccc1)C(=O)O (stereo in doubt; 44b)
- Ki [1]: 0.016 µM

Results, then the compound that gave them:

- IC50 [1]: 0.0043 µM
SMILES: CC(c1ccccc1)C(CS)C(=O)NC(Cc1ccc(O)cc1)C(=O)O (centres undefined)

- IC50 [1]: 0.032 µM
SMILES: CC(c1ccccc1)C(CS)C(=O)NCC(=O)O (centres undefined)

- IC50 [1]: 0.043 µM
SMILES: CC(c1ccccc1)C(CS)C(=O)NC(COCc1ccccc1)C(=O)O (centres undefined)

- inhibition [2]: 25%
- inhibition [3]: 28%
SMILES: CC(=O)Oc1ccc(C[C@H](NC(=O)C(CSC(C)=O)C(C)c2ccccc2)C(=O)OCc2ccccc2)cc1 (some centres undefined)

- IC50 [1]: 0.019 µM
SMILES: CC(C)CC(NC(=O)C(CS)C(C)c1ccccc1)C(=O)O (centres undefined)

- IC50 [1]: 0.005 µM
SMILES: CC(NC(=O)C(CS)C(C)c1ccc(F)c(F)c1)C(=O)O (centres undefined)

- IC50 [1]: 0.0069 µM
SMILES: CC(c1ccc(F)cc1)C(CS)C(=O)NC(Cc1ccc(O)cc1)C(=O)O (centres undefined)

- IC50 [1]: 0.014 µM
SMILES: COc1cc(C(C)C(CS)C(=O)NC(Cc2ccc(O)cc2)C(=O)O)ccc1O (centres undefined)

From ChEMBL document CHEMBL1127630, “New dual inhibitors of neutral endopeptidase and angiotensin-converting enzyme: rational design, bioavailability, and pharmacological responses in experimental hypertension” (J Med Chem, 1994)
